How the values were obtained:
[1] = tested on: Mus musculus; experiment: Increase in life of span over controls, 10e5 L1210 cells per mouse of 20 g, by ip route LD0/10 ata conc of LD0/10(N); format: functional; set-up: unit not given here
Method in brief: (§1)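 Random DBA/2 female mice of 20 g were inoculated ip with 10^5 L1210 leukemia cells. A single ip dose in 200 μL water was given 24 h later, at LD0/10, LD0/5 or LD0/2, with 10 mice per dose and 20 controls. Deaths were counted daily at the same hour. ILS was taken from treated versus control median survival time, and cured mice were counted.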

[2] = tested on: L1210; experiment: In vitro cytotoxicity by growth inhibition in L1210 cells; format: functional; settings: Mus musculus, read-out: ID50 (the source's name)
Method in brief: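 L1210 leukemia suspension cultures in RPMI with fetal calf serum, 37 °C, 6% CO2; 10^4 cells/mL exponential phase exposed in duplicate to drug at final 10^-5–10^-8 M for 48 h. Cells counted electronically, viability by trypan blue exclusion; ID50 (50% growth inhibition vs untreated controls) from regression of % inhibition against log dose.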

[3] = tested on: Nucleic Acid; experiment: Apparent binding constant (Kapp) to DNA, by direct fluorimetric titration, at pH 5; 10e-6; format: nucleic-acid assay; settings: Bos taurus
Method in brief: (§2)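 Calf thymus DNA binding by direct fluorescence titration (excitation 310 nm, emission 540 nm) in 10 mM acetate buffer, 100 mM NaCl, pH 5.2, 20 °C. Scatchard plots gave apparent association constant Kapp and apparent binding sites per nucleotide r_app. Drug stocks 5×10^-3 M in 50% DMSO/water, diluted in buffer.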

[4] = tested on: Mus musculus; experiment: In vivo antitumor effect, expressed as the lethal dose (LD100), administered by intraperitoneal route; format: ADME, organism-based; settings: ip
[5] = tested on: Mus musculus; experiment: In vivo antitumor effect, expressed as the highest nonlethal dose (LD0), administered by intraperitoneal route; format: ADME, organism-based; settings: ip
[6] = tested on: Mus musculus; experiment: Increase in life of span over controls, 10e5 L1210 cells per mouse of 20 g, by ip route LD0/10 ata conc of LD0/5(N); format: functional; method in brief: as §1
[7] = tested on: NIH3T3; experiment: In vitro cytotoxicity by growth inhibition in NIH3T3 cells; format: functional; settings: Mus musculus, read-out: ID50 (the source's name)
Method in brief: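 NIH-3T3 mouse fibroblasts in DMEM, 5% fetal calf serum, 37 °C, 6% CO2, seeded at 7.5×10^3 cells/cm²; drug added 24 h later and growth followed for three days. Trypsinized cells counted electronically; ID50 taken as 50% growth inhibition vs controls, from regression against log dose.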

[8] = tested on: Nucleic Acid; experiment: Maximum number of sites; format: nucleic-acid assay; settings: Bos taurus; method in brief: as §2
[9] = tested on: Mus musculus; experiment: Increase in life of span over controls, 10e5 L1210 cells per mouse of 20 g, by ip route LD0/10 at a conc of LD0/2(N); format: functional; method in brief: as §1
[10] = tested on: Mus musculus; experiment: Increase in life of span over controls, 10e5 L1210 cells per mouse of 20 g, by ip route LD0/10 at a conc of LD0/5(N); format: functional; method in brief: as §1
[11] = tested on: Mus musculus; experiment: Increase in life of span over controls, 10e5 L1210 cells per mouse of 20 g, by ip route LD0/10 ata conc of LD0/2(N); format: functional; method in brief: as §1

| Structure (SMILES) | ILS [1] | IC50 [2] | K app [3] | LD100 [4] | LD0 [5] | ILS [6] | IC50 [7] | rapp [8] | ILS [9] | ILS [10] | ILS [11] |
| --- | --- | --- | --- | --- | --- | --- | --- | --- | --- | --- | --- |
| COc1ccc2[nH]c3c(C)c4ccnc(NCCC(C)C)c4c(C)c3c2c1 | 10 | 800 nM | 3.75e+06 M⁻¹ | 350 mg/kg | 300 mg/kg | 5 | 500 nM | 0.2 | – | – | – |
| CCCNc1nccc2c(C)c3[nH]c4ccc(OC)cc4c3c(C)c12 | 0 | 100 nM | 2e+06 M⁻¹ | 200 mg/kg | 100 mg/kg | 2 | 300 nM | 0.2 | – | – | – |
| CCNc1nccc2c(C)c3[nH]c4ccc(OC)cc4c3c(C)c12 | 2 | 50 nM | 2.15e+06 M⁻¹ | 90 mg/kg | 70 mg/kg | – | 300 nM | 0.2 | 42 | 13 | – |
| COc1ccc2[nH]c3c(C)c4ccnc(NCC(C)C)c4c(C)c3c2c1 | – | 90 nM | 2.35e+06 M⁻¹ | – | > 200 mg/kg | – | 300 nM | 0.17 | – | – | – |
| COc1ccc2[nH]c3c(C)c4ccnc(N)c4c(C)c3c2c1 | 21 | 100 nM | 1e+06 M⁻¹ | 70 mg/kg | 60 mg/kg | 39 | – | 0.2 | – | – | 93 |

Reference: ChEMBL document CHEMBL1124281, “A new series of ellipticine derivatives (1-(alkylamino)-9-methoxyellipticine). Synthesis, DNA binding, and biological properties” (J Med Chem, 1988)
